Assay type in all cases: cell membranes, Membrane
One test has as its target D(1A) dopamine receptor (Rattus norvegicus, UniProt P18901). In words: Compound was evaluated for the inhibition of [3H]-SCH- 23390 binding to Dopamine receptor D1 of rat striatal membranes. In short, it runs like this:
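Rat striatum homogenized in Tris-HCl pH 7.4, pellet washed twice at 20,000g and resuspended at 3.5 mg wet weight/mL in 50 mM Tris-HCl with 120 mM NaCl, 5 mM KCl, 2 mM CaCl2, 1 mM MgCl2. Triplicates, three separate days. IC50 by log-probit analysis.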

The target of test [1] is T1, D(2) dopamine receptor (Rattus norvegicus, UniProt P61169). Kind of test: Compound was evaluated for the inhibition of [3H]spiperone binding to dopamine receptor D2 of rat striatal membranes. In short, it runs like this:
(§1)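 Rat striatal membranes were washed twice at 20,000g and suspended at 3.5 mg wet weight/mL in 50 mM Tris-HCl pH 7.4 with 120 mM NaCl, 5 mM KCl, 2 mM CaCl2, 1 mM MgCl2. Displacement of 0.1 nM [3H]spiperone (final) by 6-7 concentrations of test drug. Nonspecific binding defined with 1 μM (+)-butaclamol. Triplicates, repeated on three days. IC50 from log-probit plot.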

Test [2] addresses T1, D(2) dopamine receptor. Kind of test: Compound was evaluated for the inhibition of [3H]spiperone binding to Dopamine receptor D2 of rat striatal membranes. A digest of the protocol: as §1

The source of these data is ChEMBL document CHEMBL1124899 (J Med Chem, 1990).

Sequence of D(1A) dopamine receptor (P18901 whole entry): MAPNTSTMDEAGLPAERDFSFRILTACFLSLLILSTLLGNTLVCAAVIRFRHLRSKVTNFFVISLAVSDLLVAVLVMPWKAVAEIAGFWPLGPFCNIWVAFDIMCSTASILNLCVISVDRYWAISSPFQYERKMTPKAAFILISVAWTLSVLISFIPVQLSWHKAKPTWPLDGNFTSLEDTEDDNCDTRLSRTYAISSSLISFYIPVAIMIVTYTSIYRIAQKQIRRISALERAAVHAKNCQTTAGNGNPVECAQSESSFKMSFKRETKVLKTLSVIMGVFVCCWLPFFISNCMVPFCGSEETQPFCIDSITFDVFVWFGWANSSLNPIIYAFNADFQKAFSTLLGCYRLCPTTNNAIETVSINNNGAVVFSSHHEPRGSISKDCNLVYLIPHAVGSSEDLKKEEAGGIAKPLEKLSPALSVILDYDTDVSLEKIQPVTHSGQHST
T1 sequence (P61169 whole entry): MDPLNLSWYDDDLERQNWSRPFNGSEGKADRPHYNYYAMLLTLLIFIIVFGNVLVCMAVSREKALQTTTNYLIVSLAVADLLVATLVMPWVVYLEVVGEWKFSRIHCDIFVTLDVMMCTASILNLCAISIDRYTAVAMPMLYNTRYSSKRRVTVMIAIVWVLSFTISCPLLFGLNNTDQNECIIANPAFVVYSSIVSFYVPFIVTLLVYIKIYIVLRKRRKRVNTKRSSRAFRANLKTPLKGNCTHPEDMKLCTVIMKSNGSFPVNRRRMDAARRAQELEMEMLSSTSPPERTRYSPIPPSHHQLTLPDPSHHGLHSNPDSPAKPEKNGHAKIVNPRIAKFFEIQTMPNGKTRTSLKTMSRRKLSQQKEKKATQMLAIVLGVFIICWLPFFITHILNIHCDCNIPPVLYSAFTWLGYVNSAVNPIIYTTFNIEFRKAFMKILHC

Turning to `CCCN(CCc1ccccc1)CCc1ccc(O)c(F)c1`, the values for the IC50 at D(1A) dopamine receptor and at D(2) dopamine receptor [1] were 38 µM and 0.58 µM, respectively.

Regarding `CCCN(CC)CCc1ccc(F)c(O)c1`, the half-maximal inhibitory concentration (IC50) on D(1A) dopamine receptor is 11.1 µM; on D(2) dopamine receptor [1], 1.97 µM.

At D(1A) dopamine receptor, `CCN(CCc1ccccc1)CCc1ccc(F)c(O)c1` had a half-inhibitory concentration (IC50) of 8 µM. That is a single-digit micromolar value.

Turning to `CCCN(CCC)CCc1ccc(F)c(O)c1`, the IC50 at D(1A) dopamine receptor came out at 11.4 µM; at D(2) dopamine receptor [1], 0.95 µM.

For the compound `CCCN(CCc1ccccc1)CCc1ccc(F)c(O)c1`, the IC50 on D(1A) dopamine receptor was found to be 10.9 µM; at D(2) dopamine receptor [1], 0.25 µM.

With `NCCc1ccc(F)c(O)c1`, the results for the IC50 at D(1A) dopamine receptor and on D(2) dopamine receptor [2] were 6.15 µM and 4.64 µM, respectively.
